Hits are enriched below; roughly 2.6% of the tested compounds scored in any of these assays.
DENV2 CPE = inhibitors of DENV2 cytopathic effect, primary screen, cell-based, plate reader, single concentration | DENV2-infected cells, cytopathic effect rescue | CPE inhibition, % at 9.99 µM | actives 1.7% (n = 350,000) | AID 651640, 2012; in the data active = CPE inhibition above about 20%, passing the limit was not always enough; tested in BHK-21 cells;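 also: 0% = median of neutral control wells and 100% = median of positive control wells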
ERAP1 inh = human ERAP1 aminopeptidase inhibitors, primary screen, biochemical, single point, plate reader | inhibition, % at 10.7 µM | AID 652197, 2013 | actives 0.15% (n = 340,000) | recombinant ERAP1, Leu-AMC fluorescence, 60 min;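 active = mean replicate inhibition of at least 30%, or all replicates individually reaching that 30% level; inactive = mean below 30% and not every replicate reaching it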;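 also: 0% = neutral control wells and 100% = L-leucinethiol positive control wells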
INS-1E GSIS act = GLuc luminescence reporter in INS-1E cells, primary screen for activators of glucose-dependent secretion of insulin. INS-1E GLuc reporter insulin secretion, 2-3 h. actives 0.61% (n = 370,000). activation, % at 16.6 µM;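 active = lowest replicate activation of at least 40%, so every replicate reaches that level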;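 also: 0% = median of neutral control wells and 100% = median of IBMX positive control wells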
CFTR F508del cor = F508del CFTR correction, initial screen, CFBE line, single point; CFBE cells, YFP halide quenching; stimulated with forskolin plus potentiator P3; % fluorescence drop versus neutral controls; activity (quench increase), % at 7.58 µM; actives 0.36% (n = 350,000);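 active = mean added fluorescence quench of at least 8% versus neutral control, with both replicates also reaching 8%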;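 also: cells transiently co-express mutant CFTR-F508del with the halide-sensitive YFP; corrector assay measuring rescue of mutant channel to the surface after 24 h compound exposure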
miR-122 sensor = miR-122 Renilla sensor signal increase in Huh7, primary screen, miR-122 inhibitor project, cell-based, single point, plate reader; Huh7 miR-122 Renilla luciferase sensor, 48 h; neutral wells = 0, positive control = 100; AID 602342, 2012; actives 0.3% (n = 340,000); activation (reporter increase), % at 12.5 µM;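 active = mean replicate activation score at least 90 and every replicate individually at or above 90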;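 also: higher luciferase means less miR-122 activity so hits act as miR-122 inhibitors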
E-selectin induc = E-selectin induction in HUVECs, primary screen, imaging, HUVEC, immunofluorescence imaging, single point. normalized: neutral wells 0, TNF-alpha wells 100. activation, % at 7.58 µM. actives 0.37% (n = 260,000);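 active = mean E-selectin-positive cell signal at least 10% of the positive control, reached in at least 60% of replicates, without over 20% cell loss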
Target sequence (P16581 whole entry, looked up): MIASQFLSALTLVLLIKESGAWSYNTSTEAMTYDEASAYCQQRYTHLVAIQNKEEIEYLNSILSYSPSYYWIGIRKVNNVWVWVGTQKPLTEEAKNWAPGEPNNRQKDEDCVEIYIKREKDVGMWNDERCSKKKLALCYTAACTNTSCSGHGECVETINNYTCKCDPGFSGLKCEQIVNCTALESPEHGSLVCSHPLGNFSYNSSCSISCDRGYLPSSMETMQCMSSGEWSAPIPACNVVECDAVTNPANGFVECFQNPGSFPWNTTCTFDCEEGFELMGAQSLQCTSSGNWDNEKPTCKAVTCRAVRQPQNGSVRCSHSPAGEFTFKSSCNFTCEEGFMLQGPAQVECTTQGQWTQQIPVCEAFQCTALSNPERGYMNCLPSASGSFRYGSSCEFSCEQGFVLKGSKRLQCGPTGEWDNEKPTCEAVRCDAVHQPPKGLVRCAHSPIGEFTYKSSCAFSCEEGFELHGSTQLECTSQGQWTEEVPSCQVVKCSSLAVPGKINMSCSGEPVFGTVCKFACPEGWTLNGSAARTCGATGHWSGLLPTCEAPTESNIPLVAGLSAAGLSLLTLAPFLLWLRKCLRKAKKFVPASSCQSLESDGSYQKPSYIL
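Read-out: % PE-positive cells | Test system: HUVEC | Doses: One compound dose added by pin transfer | Buffer or medium: EGM-2 over gelatin coat | Signal: Immunofluorescence imaging | Benchmarks: TNF-alpha, DMSO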
Numbers without * were called inactive; ? = inconclusive; . = not tested or not shown; ! = a repeat was not active; [ ] = dose if it differs, or a comment.

SMILES	DENV2 CPE	ERAP1 inh	INS-1E GSIS act	CFTR F508del cor	miR-122 sensor	E-selectin induc
CCCN1[C@@H]2Cn3c(ccc(-c4ccccc4OC)c3=O)[C@H]1[C@@H](C(=O)N1CCOCC1)[C@@H]2CO	-11	4	1	-3	.	0
COc1ccc2[nH]c(=O)c(CN(c3ccccc3)S(=O)(=O)c3ccccc3)cc2c1	1	1	20	0	4	86*
Cc1ccc(C(=O)NCC(=O)Nc2ccncc2)cc1C	3	-2	6	-1	.	204*
Nc1ccc(S(=O)(=O)Nc2cnc3c(Cl)cccc3n2)cc1	1	3	.	2	.	0
C[C@@H]1CN([C@H](C)CO)S(=O)(=O)c2ccc(-c3cccc(F)c3)cc2O[C@@H]1CN(C)C(=O)C1CC1	-1	.	-11	1	.	0
O=C(CNC(=O)Cc1ccccc1)N=Nc1c(O)[nH]c2ccccc12	-4	-1	-3	-1	-2	.
N#Cc1cccc(-c2ccc(C3[C@H]4CNC[C@@H]3N4C(=O)Nc3ccc(F)cc3)cc2)c1 (stereo partly drawn)	23*!	1	-32	1	.	1
C[C@@H]1CN([C@H](C)CO)C(=O)c2cc(NC(=O)NC3CCCCC3)ccc2O[C@@H]1CN(C)C(=O)Nc1ccc(F)cc1	40*	0	-27	0	-13[16.7 µM]	-2
Cc1cc(NC(=O)COC(=O)c2ccccc2Cl)no1	2	2	3	1	2	0
COCC(=O)N(C)C[C@@H]1Oc2cc(C#CC3CCCC3)ccc2S(=O)(=O)N([C@H](C)CO)C[C@@H]1C	.	.	-12	0	3[16.7 µM]	1
CO[C@@H]1CN(C)C(=O)c2cc(NC(=O)c3ccccc3F)ccc2OC[C@@H](C)N(C(C)=O)C[C@H]1C	-1	0	14	-1	.	0
CC(C)C(=O)NNC(=O)c1csc(CS(=O)(=O)c2ccc(Cl)cc2)n1	-4	-3	.	-1	.	.
O=C(Cc1cccnc1)N[C@H]1CC[C@@H](CCn2cc(-c3ccccc3F)nn2)O[C@H]1CO	7	3	10	0	.	0
C[C@H]1CCCCO[C@H](CN(C)S(=O)(=O)c2cn(C)cn2)[C@@H](C)CN([C@@H](C)CO)C(=O)c2cc(NC(=O)CCCN(C)C)ccc2O1	-7	-2	33	-1	-2[16.7 µM]	0
C[C@@H]1CN([C@@H](C)CO)C(=O)c2cc(C#CCC3CCCC3)cnc2O[C@H]1CN(C)S(=O)(=O)c1cccs1	38*	.	10	0	.	7
COc1ccc(/C=N/NC(=S)Nc2ccccc2[N+](=O)[O-])cc1O	-1	-1	2	8.8*	8	-1
Cc1cc(C)cc(NC(=O)Cc2ccc(-n3cccc3)cc2)c1	.	.	54*	.	5	.
CO[C@H](CN(C)C(=O)Nc1ccc(F)cc1)[C@@H](C)CN(Cc1ccccc1Cl)[C@H](C)CO	-2	1	2	0	.	0
Cc1ccc(S(=O)(=O)Nc2ccc3c(c2)CC(=O)N([C@H](C)CO)C[C@@H](C)[C@H](CN(C)Cc2ccc(Oc4ccccc4)cc2)O3)cc1	59*	-2	5	3	-12[16.7 µM]	0
COc1ccc(C(=O)C[C@@H]2OC[C@H](C)N2S(=O)(=O)c2ccc(C)cc2)cc1OC	57*	-4	17	0	.	0
N#C[C@@H]1[C@H](c2ccc(C#CC3CCCC3)cc2)[C@@H](CO)N1S(=O)(=O)c1ccccc1	50*	4	-8	-2	.	0
O=C(CCCCCNC(=O)c1ccccc1Br)N=Nc1c(O)[nH]c2ccccc12	0	1	0	-2	15	88*
CO[C@H]1CC[C@@H]2CCOc3ccc(C#N)cc3C(=O)N(C)C[C@@H](C)C(=O)N(C)C[C@@H]1O2	-1	-4	-9	.	.	0
Cc1[nH]c(=O)c(C(=O)/C=C/c2ccccc2F)c2c1CCCC2	0	0	-18	-11	182*	.
C[C@H](CO)N1C[C@H](C)[C@@H](CN(C)Cc2ccc(C(=O)Nc3ccccc3N)cc2)Oc2ccc(NS(=O)(=O)c3cccs3)cc2CC1=O	1	0	8	3	14[16.7 µM]	0
SMILES	DENV2 CPE	ERAP1 inh	INS-1E GSIS act	CFTR F508del cor	miR-122 sensor	E-selectin induc
Cc1noc(C)c1COc1ccc(C(=O)NNC(=O)c2ccccc2)cc1	-7	4	10	9.6*	18	-1
CC(C)(C)OC(=O)N1O[C@H]2CC1[C@@H]1[C@@H]2N=NN1CCc1ccncc1	?	.	5	2	1	0
COc1ccc(NC(=O)Nc2ccc3c(c2)C(=O)N([C@H](C)CO)C[C@H](C)[C@H](CN(C)S(=O)(=O)c2ccc(Cl)cc2)OCCCC[C@@H](C)O3)cc1	?	-2	35	0	-4[16.7 µM]	.
COc1ccc(S(=O)(=O)Nc2ccc3c(c2)CC(=O)N([C@@H](C)CO)C[C@@H](C)[C@@H](CN(C)C(=O)Nc2ccc4c(c2)OCO4)O3)cc1	9	3	1	0	17[16.7 µM]	0
Cc1ccc(Cn2c(NS(=O)(=O)c3ccccc3)nc3ccccc32)cc1	.	.	.	.	106*	.
COc1ccc(OC)c(-c2nnc3n2N=C(c2ccc(OC)c(OC)c2)CS3)c1	31*	2	80*	9.5*	.	0
CC(=O)N(C)C[C@@H]1Oc2ncc(-c3cccc(F)c3)cc2C(=O)N([C@H](C)CO)C[C@@H]1C	-10	-1	24	1	5[16.7 µM]	0
C/C(CC(=O)Nc1ccccn1)=N\NC(=O)c1ccccc1O	-5	1	5	2	262*	1
COc1ccc(CNC(=O)c2cc3c(c(-c4cccc(-c5ccc(C#N)cc5)c4)n2)[C@@H](CCO)N([S@](=O)C(C)(C)C)C3)cc1	8	2	4	12*	.	3
COc1cc(OC)c2c(-c3ccccc3)cc(C3CCCCC3)nc2c1	-10	0	42*	2	4	.
C[C@@H]1CCCCO[C@H](CN(C)C(=O)CCC(F)(F)F)[C@H](C)CN([C@@H](C)CO)C(=O)c2cc(NC(=O)c3ccncc3)ccc2O1	.	.	11	.	.	0
CO[C@H]1CN(C)C(=O)c2ccc(NS(=O)(=O)c3ccc(C)cc3)cc2OC[C@@H](C)N(C(=O)NC(C)C)C[C@H]1C	.	.	-27	0	0[16.7 µM]	0
